System: U2OS
Test: Multiplex assay against U2OS
Type: toxicity, cell-based
Conditions: human
How it was run: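 Cells were classed with CellPathfinder machine-learning gating, first as Hoechst high-intensity objects or normal cells, then (normal cells) as healthy, pyknosed or fragmented nuclei, and finally (pyknosed cells) as mitotic or apoptotic. Staining of live cells at seeding used Hoechst33342, BioTracker Green Microtubule Cytoskeleton Dye, MitoTracker Red and Annexin V Alexa Fluor 680, with imaging on a CQ1 microscope at 37°C and 5% CO2 after compound addition. Tubulin, mitochondrial-mass and membrane-permeability phenotypes are per cents of healthy-nucleus cells.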

[1] = 12 h, 1 µM, compound concentration 1 uM, replicate 1
[2] = 12 h, 1 µM, compound concentration 1 uM, replicate 2
[3] = 12 h, 10 µM, compound concentration 10 uM, replicate 1
[4] = 12 h, 10 µM, compound concentration 10 uM, replicate 2
[5] = 24 h, 1 µM, compound concentration 1 uM, replicate 1
[6] = 24 h, 1 µM, compound concentration 1 uM, replicate 2
[7] = 24 h, 10 µM, compound concentration 10 uM, replicate 1
[8] = 24 h, 10 µM, compound concentration 10 uM, replicate 2
[9] = 48 h, 1 µM, compound concentration 1 uM, replicate 1
[10] = 48 h, 1 µM, compound concentration 1 uM, replicate 2
[11] = 48 h, 10 µM, compound concentration 10 uM, replicate 1
[12] = 48 h, 10 µM, compound concentration 10 uM, replicate 2

COC(c1ccccc1)(c1ccccc1)[C@H](Oc1nc(C)cc(C)n1)C(=O)O [AMBRISENTAN]
Population Apoptotic (%) [1]: 95% | Population Fragmented Nuclei (%) [1]: 26% | Population Healthy Nuclei (%) [1]: 62% | Population Hoechst High Intensity Objects (%) [1]: 2% | Population Membrane Permeable-Phenotype (%) [1]: 3% | Population Mitochondria Different-Phenotype (%) [1]: 0% | Population Mitotic Cells (%) [1]: 4% | Population Normal (%) [1]: 97% | Population Pyknosed Nuclei (%) [1]: 10% | Population Tubulin-Different-Phenotype (%) [1]: 1% | Total Cell Count [1]: 209 | Population Apoptotic (%) [2]: 100% | Population Fragmented Nuclei (%) [2]: 21% | Population Healthy Nuclei (%) [2]: 72% | Population Membrane Permeable-Phenotype (%) [2]: 8% | Population Mitochondria Different-Phenotype (%) [2]: 3% | Population Mitotic Cells (%) [2]: 0% | Population Pyknosed Nuclei (%) [2]: 5% | Total Cell Count [2]: 87 | Population Apoptotic (%) [3]: 61% | Population Fragmented Nuclei (%) [3]: 28% | Population Healthy Nuclei (%) [3]: 63% | Population Hoechst High Intensity Objects (%) [3]: 2% | Population Membrane Permeable-Phenotype (%) [3]: 4% | Population Mitochondria Different-Phenotype (%) [3]: 2% | Population Mitotic Cells (%) [3]: 38% | Population Normal (%) [3]: 97% | Population Pyknosed Nuclei (%) [3]: 7% | Population Tubulin-Different-Phenotype (%) [3]: 1% | Total Cell Count [3]: 232 | Population Apoptotic (%) [4]: 100% | Population Fragmented Nuclei (%) [4]: 19% | Population Healthy Nuclei (%) [4]: 72% | Population Hoechst High Intensity Objects (%) [4]: 0% | Population Mitochondria Different-Phenotype (%) [4]: 0% | Population Mitotic Cells (%) [4]: 0% | Population Normal (%) [4]: 99% | Population Tubulin-Different-Phenotype (%) [4]: 0% | Total Cell Count [4]: 104 | Population Apoptotic (%) [5]: 95% | Population Fragmented Nuclei (%) [5]: 27% | Population Healthy Nuclei (%) [5]: 63% | Population Hoechst High Intensity Objects (%) [5]: 0% | Population Membrane Permeable-Phenotype (%) [5]: 4% | Population Mitochondria Different-Phenotype (%) [5]: 1% | Population Mitotic Cells (%) [5]: 4% | Population Normal (%) [5]: 99% | Population Pyknosed Nuclei (%) [5]: 8% | Population Tubulin-Different-Phenotype (%) [5]: 1% | Total Cell Count [5]: 248 | Population Apoptotic (%) [6]: 100% | Population Fragmented Nuclei (%) [6]: 23% | Population Healthy Nuclei (%) [6]: 66% | Population Membrane Permeable-Phenotype (%) [6]: 1% | Population Mitochondria Different-Phenotype (%) [6]: 2% | Population Mitotic Cells (%) [6]: 0% | Population Pyknosed Nuclei (%) [6]: 10% | Total Cell Count [6]: 111 | Population Apoptotic (%) [7]: 84% | Population Fragmented Nuclei (%) [7]: 25% | Population Healthy Nuclei (%) [7]: 65% | Population Hoechst High Intensity Objects (%) [7]: 1% | Population Membrane Permeable-Phenotype (%) [7]: 7% | Population Mitochondria Different-Phenotype (%) [7]: 2% | Population Mitotic Cells (%) [7]: 16% | Population Normal (%) [7]: 98% | Population Pyknosed Nuclei (%) [7]: 9% | Population Tubulin-Different-Phenotype (%) [7]: 3% | Total Cell Count [7]: 273 | Population Apoptotic (%) [8]: 80% | Population Fragmented Nuclei (%) [8]: 13% | Population Healthy Nuclei (%) [8]: 77% | Population Hoechst High Intensity Objects (%) [8]: 0% | Population Mitotic Cells (%) [8]: 20% | Population Normal (%) [8]: 100% | Population Pyknosed Nuclei (%) [8]: 8% | Population Tubulin-Different-Phenotype (%) [8]: 5% | Total Cell Count [8]: 115 | Population Apoptotic (%) [9]: 89% | Population Fragmented Nuclei (%) [9]: 17% | Population Healthy Nuclei (%) [9]: 70% | Population Hoechst High Intensity Objects (%) [9]: 2% | Population Membrane Permeable-Phenotype (%) [9]: 2% | Population Mitochondria Different-Phenotype (%) [9]: 1% | Population Mitotic Cells (%) [9]: 10% | Population Normal (%) [9]: 97% | Population Pyknosed Nuclei (%) [9]: 11% | Population Tubulin-Different-Phenotype (%) [9]: 0% | Total Cell Count [9]: 333 | Population Apoptotic (%) [10]: 93% | Population Healthy Nuclei (%) [10]: 72% | Population Membrane Permeable-Phenotype (%) [10]: 0% | Population Mitotic Cells (%) [10]: 6% | Population Pyknosed Nuclei (%) [10]: 10% | Total Cell Count [10]: 151 | Population Apoptotic (%) [11]: 87% | Population Fragmented Nuclei (%) [11]: 21% | Population Healthy Nuclei (%) [11]: 68% | Population Hoechst High Intensity Objects (%) [11]: 3% | Population Membrane Permeable-Phenotype (%) [11]: 4% | Population Mitochondria Different-Phenotype (%) [11]: 2% | Population Mitotic Cells (%) [11]: 12% | Population Normal (%) [11]: 96% | Population Pyknosed Nuclei (%) [11]: 10% | Population Tubulin-Different-Phenotype (%) [11]: 3% | Total Cell Count [11]: 388 | Population Apoptotic (%) [12]: 81% | Population Fragmented Nuclei (%) [12]: 13% | Population Healthy Nuclei (%) [12]: 79% | Population Hoechst High Intensity Objects (%) [12]: 0% | Population Membrane Permeable-Phenotype (%) [12]: 2% | Population Mitochondria Different-Phenotype (%) [12]: 0% | Population Mitotic Cells (%) [12]: 18% | Population Normal (%) [12]: 100% | Population Pyknosed Nuclei (%) [12]: 6% | Population Tubulin-Different-Phenotype (%) [12]: 2% | Total Cell Count [12]: 174

CC(C)C[C@H](CO)Nc1nc(S[C@@H](C)c2ccccc2)nc2nc(N)sc12 [AZD-8797]
Population Apoptotic (%) [1]: 83% | Population Fragmented Nuclei (%) [1]: 20% | Population Healthy Nuclei (%) [1]: 65% | Population Hoechst High Intensity Objects (%) [1]: 3% | Population Membrane Permeable-Phenotype (%) [1]: 5% | Population Mitochondria Different-Phenotype (%) [1]: 1% | Population Mitotic Cells (%) [1]: 16% | Population Normal (%) [1]: 96% | Population Pyknosed Nuclei (%) [1]: 14% | Population Tubulin-Different-Phenotype (%) [1]: 2% | Total Cell Count [1]: 177 | Population Apoptotic (%) [2]: 100% | Population Fragmented Nuclei (%) [2]: 12% | Population Healthy Nuclei (%) [2]: 82% | Population Hoechst High Intensity Objects (%) [2]: 0% | Population Mitochondria Different-Phenotype (%) [2]: 5% | Population Mitotic Cells (%) [2]: 0% | Population Normal (%) [2]: 100% | Population Pyknosed Nuclei (%) [2]: 5% | Population Tubulin-Different-Phenotype (%) [2]: 3% | Total Cell Count [2]: 95 | Population Apoptotic (%) [3]: 63% | Population Fragmented Nuclei (%) [3]: 21% | Population Healthy Nuclei (%) [3]: 56% | Population Hoechst High Intensity Objects (%) [3]: 4% | Population Membrane Permeable-Phenotype (%) [3]: 30% | Population Mitochondria Different-Phenotype (%) [3]: 12% | Population Mitotic Cells (%) [3]: 36% | Population Normal (%) [3]: 95% | Population Pyknosed Nuclei (%) [3]: 22% | Population Tubulin-Different-Phenotype (%) [3]: 20% | Total Cell Count [3]: 222 | Population Apoptotic (%) [4]: 78% | Population Fragmented Nuclei (%) [4]: 9% | Population Healthy Nuclei (%) [4]: 79% | Population Hoechst High Intensity Objects (%) [4]: 2% | Population Membrane Permeable-Phenotype (%) [4]: 10% | Population Mitochondria Different-Phenotype (%) [4]: 16% | Population Mitotic Cells (%) [4]: 21% | Population Normal (%) [4]: 97% | Population Pyknosed Nuclei (%) [4]: 10% | Population Tubulin-Different-Phenotype (%) [4]: 6% | Total Cell Count [4]: 135 | Population Apoptotic (%) [5]: 81% | Population Fragmented Nuclei (%) [5]: 20% | Population Healthy Nuclei (%) [5]: 68% | Population Hoechst High Intensity Objects (%) [5]: 1% | Population Membrane Permeable-Phenotype (%) [5]: 2% | Population Mitochondria Different-Phenotype (%) [5]: 0% | Population Mitotic Cells (%) [5]: 18% | Population Normal (%) [5]: 98% | Population Pyknosed Nuclei (%) [5]: 10% | Population Tubulin-Different-Phenotype (%) [5]: 2% | Total Cell Count [5]: 219 | Population Apoptotic (%) [6]: 83% | Population Fragmented Nuclei (%) [6]: 17% | Population Healthy Nuclei (%) [6]: 77% | Population Hoechst High Intensity Objects (%) [6]: 0% | Population Membrane Permeable-Phenotype (%) [6]: 4% | Population Mitochondria Different-Phenotype (%) [6]: 2% | Population Mitotic Cells (%) [6]: 16% | Population Normal (%) [6]: 100% | Population Pyknosed Nuclei (%) [6]: 4% | Population Tubulin-Different-Phenotype (%) [6]: 3% | Total Cell Count [6]: 121 | Population Apoptotic (%) [7]: 76% | Population Fragmented Nuclei (%) [7]: 20% | Population Healthy Nuclei (%) [7]: 58% | Population Hoechst High Intensity Objects (%) [7]: 3% | Population Membrane Permeable-Phenotype (%) [7]: 22% | Population Mitochondria Different-Phenotype (%) [7]: 12% | Population Mitotic Cells (%) [7]: 24% | Population Normal (%) [7]: 96% | Population Pyknosed Nuclei (%) [7]: 21% | Population Tubulin-Different-Phenotype (%) [7]: 13% | Total Cell Count [7]: 245 | Population Apoptotic (%) [8]: 100% | Population Fragmented Nuclei (%) [8]: 7% | Population Healthy Nuclei (%) [8]: 86% | Population Hoechst High Intensity Objects (%) [8]: 1% | Population Membrane Permeable-Phenotype (%) [8]: 9% | Population Mitotic Cells (%) [8]: 0% | Population Normal (%) [8]: 98% | Population Pyknosed Nuclei (%) [8]: 6% | Population Tubulin-Different-Phenotype (%) [8]: 6% | Total Cell Count [8]: 156 | Population Apoptotic (%) [9]: 94% | Population Fragmented Nuclei (%) [9]: 18% | Population Healthy Nuclei (%) [9]: 69% | Population Hoechst High Intensity Objects (%) [9]: 2% | Population Membrane Permeable-Phenotype (%) [9]: 6% | Population Mitochondria Different-Phenotype (%) [9]: 0% | Population Mitotic Cells (%) [9]: 5% | Population Normal (%) [9]: 97% | Population Pyknosed Nuclei (%) [9]: 11% | Population Tubulin-Different-Phenotype (%) [9]: 2% | Total Cell Count [9]: 352 | Population Apoptotic (%) [10]: 100% | Population Fragmented Nuclei (%) [10]: 15% | Population Healthy Nuclei (%) [10]: 77% | Population Membrane Permeable-Phenotype (%) [10]: 2% | Population Mitochondria Different-Phenotype (%) [10]: 2% | Population Mitotic Cells (%) [10]: 0% | Population Pyknosed Nuclei (%) [10]: 6% | Total Cell Count [10]: 181 | Population Apoptotic (%) [11]: 90% | Population Fragmented Nuclei (%) [11]: 26% | Population Healthy Nuclei (%) [11]: 54% | Population Hoechst High Intensity Objects (%) [11]: 4% | Population Membrane Permeable-Phenotype (%) [11]: 20% | Population Mitochondria Different-Phenotype (%) [11]: 10% | Population Mitotic Cells (%) [11]: 9% | Population Normal (%) [11]: 95% | Population Pyknosed Nuclei (%) [11]: 19% | Population Tubulin-Different-Phenotype (%) [11]: 14% | Total Cell Count [11]: 296 | Population Apoptotic (%) [12]: 96% | Population Fragmented Nuclei (%) [12]: 12% | Population Healthy Nuclei (%) [12]: 74% | Population Hoechst High Intensity Objects (%) [12]: 3% | Population Membrane Permeable-Phenotype (%) [12]: 11% | Population Mitochondria Different-Phenotype (%) [12]: 5% | Population Mitotic Cells (%) [12]: 3% | Population Normal (%) [12]: 96% | Population Pyknosed Nuclei (%) [12]: 12% | Population Tubulin-Different-Phenotype (%) [12]: 4% | Total Cell Count [12]: 218
